Laboratory results taken from ChEMBL document CHEMBL1151753, “New benzylureas as a novel series of potent, nonpeptidic vasopressin V2 receptor agonists” (J Med Chem, 2008).
Converted amounts (≈) assume the structure as drawn. The source made the active and inactive calls. The calls are words filed in the database; no cut-off is given here.

How the values were obtained:
Vasopressin V2 receptor [1] = molecular target: T1, Vasopressin V2 receptor (Homo sapiens, UniProt P30518); assay: Agonist activity at human vasopressin V2 receptor expressed in HEK293 cells assessed as increase in intracellular cAMP level by CRE-luciferase reporter gene assay; format: functional, cell-based
Method in brief: (§1)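 HEK293 cells grown to 70-80% confluency, transiently transfected with receptor plus pGL4 CRE-Luc reporter, incubated 24 h at 37 °C/5% CO2, plated at 10000 cells/well, a further 24 h. Compounds in 0.5 log serial dilutions in duplicate, final DMSO 0.1%. Luciferase read by luminescence after 5 h at 37 °C, expressed as % of 100 nM AVP control. 4-parameter logistic fit gave EC50, reported as geometric mean ± SD.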

[2] = Aqueous solubility of the compound; format: physicochemical; conditions: water (aqueous)
Vasopressin V2 receptor [3] = molecular target: Vasopressin V2 receptor (Rattus norvegicus, UniProt Q00788); assay: Agonist activity at rat vasopressin V2 receptor expressed in HEK293 cells assessed as increase in intracellular cAMP level by CRE-luciferase reporter gene assay; format: functional, cell-based; method in brief: as §1
Rattus norvegicus [4] = assay: Antidiuretic effect in Long-Evans Brattleboro rat model assessed as inhibition of urine production at 1 mg/kg, po after 1 hr relative to control; format: functional
Method in brief: (§2)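 Brattleboro rats (Long-Evans hooded strain lacking circulating AVP, diabetes insipidus model) dosed orally in carboxymethyl cellulose. Voided urine collected and measured over 1 h periods and compared with vehicle-treated animals. At least six animals per group, data as means.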

Rattus norvegicus [5] = assay: Antidiuretic effect in Long-Evans Brattleboro rat model assessed as inhibition of urine production at 1 mg/kg, po after 1 to 2 hrs; format: functional, organism-based; parameters: dose 1 mg/kg; method in brief: as §2
Vasopressin V2 receptor [6] = molecular target: T1, Vasopressin V2 receptor; assay: Binding affinity to human vasopressin V2 receptor expressed in HEK293 cells by radioligand binding assay; format: cell-based
Oxytocin receptor = molecular target: T2, Oxytocin receptor (Homo sapiens, UniProt P30559); assay: Binding affinity to oxytocin receptor
T2 sequence (P30559 whole entry): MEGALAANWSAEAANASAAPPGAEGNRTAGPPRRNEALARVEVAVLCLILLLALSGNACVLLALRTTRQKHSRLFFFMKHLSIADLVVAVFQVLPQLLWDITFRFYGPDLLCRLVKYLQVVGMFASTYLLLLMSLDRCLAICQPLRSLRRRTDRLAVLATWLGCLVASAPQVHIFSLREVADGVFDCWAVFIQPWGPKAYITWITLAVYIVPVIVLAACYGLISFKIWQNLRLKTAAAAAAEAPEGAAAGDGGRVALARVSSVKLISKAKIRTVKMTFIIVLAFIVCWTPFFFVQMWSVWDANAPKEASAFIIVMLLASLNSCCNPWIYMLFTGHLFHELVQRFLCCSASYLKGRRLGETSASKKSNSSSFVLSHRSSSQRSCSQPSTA

Rattus norvegicus [7] = assay: Antidiuretic effect in Long-Evans Brattleboro rat model assessed as inhibition of urine production at 1 mg/kg, po in methylcellulose after 5 hrs; format: functional, organism-based; parameters: dose 1 mg/kg
[8] = molecular target: Vasopressin V2 receptor (Rattus norvegicus) (UniProt Q00788); assay: Agonist activity at rat vasopressin V2 receptor expressed in HEK293 cells assessed as increase in intracellular cAMP level by CRE-luciferase reporter gene assay relative to arginine vasopressin
Vasopressin V2 receptor [9] = molecular target: T1, Vasopressin V2 receptor; assay: Agonist activity at human vasopressin V2 receptor expressed in HEK293 cells assessed as increase in intracellular cAMP level by CRE-luciferase reporter gene assay relative to arginine vasopressin; format: functional, cell-based; method in brief: as §1
[10] = molecular target: Vasopressin V1a receptor (Homo sapiens) (UniProt P37288); assay: Agonist activity at human vasopressin V1a receptor upto 10 uM by reporter gene assay; format: functional; method in brief: as §1
Rattus norvegicus [11] = assay: Antidiuretic effect in Long-Evans Brattleboro rat model assessed as inhibition of urine production at 3 mg/kg, po after 2 hrs; format: functional, organism-based; parameters: dose 3 mg/kg; method in brief: as §2
[12] = molecular target: T3, Vasopressin V1b receptor (Homo sapiens) (UniProt P47901); assay: Agonist activity at human vasopressin V1b receptor upto 10 uM by reporter gene assay; format: functional; method in brief: as §1
T3 sequence (whole entry): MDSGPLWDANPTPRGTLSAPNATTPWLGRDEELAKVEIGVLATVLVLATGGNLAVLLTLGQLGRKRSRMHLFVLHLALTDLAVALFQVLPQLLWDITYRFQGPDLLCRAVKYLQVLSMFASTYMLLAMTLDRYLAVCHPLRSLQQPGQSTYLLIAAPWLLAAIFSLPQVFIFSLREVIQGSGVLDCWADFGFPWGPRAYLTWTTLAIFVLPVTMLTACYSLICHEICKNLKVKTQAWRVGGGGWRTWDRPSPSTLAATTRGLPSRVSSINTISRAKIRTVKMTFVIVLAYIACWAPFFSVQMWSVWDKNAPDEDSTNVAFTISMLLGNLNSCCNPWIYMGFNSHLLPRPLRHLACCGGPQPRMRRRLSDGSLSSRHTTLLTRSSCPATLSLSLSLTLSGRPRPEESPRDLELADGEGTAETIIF

T1 sequence (P30518 whole entry): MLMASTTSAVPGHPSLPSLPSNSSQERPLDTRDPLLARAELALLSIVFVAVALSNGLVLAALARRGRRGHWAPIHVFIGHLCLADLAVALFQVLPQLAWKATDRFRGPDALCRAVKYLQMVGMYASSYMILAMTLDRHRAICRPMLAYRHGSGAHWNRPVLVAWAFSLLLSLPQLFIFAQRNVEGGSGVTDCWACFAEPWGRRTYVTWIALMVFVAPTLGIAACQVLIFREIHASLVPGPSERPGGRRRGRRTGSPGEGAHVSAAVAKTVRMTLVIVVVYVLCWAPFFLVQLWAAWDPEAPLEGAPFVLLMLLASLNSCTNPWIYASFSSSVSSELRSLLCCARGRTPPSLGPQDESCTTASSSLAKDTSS
Chain of Vasopressin V2 receptor (Rattus norvegicus, UniProt Q00788) (Q00788 whole entry): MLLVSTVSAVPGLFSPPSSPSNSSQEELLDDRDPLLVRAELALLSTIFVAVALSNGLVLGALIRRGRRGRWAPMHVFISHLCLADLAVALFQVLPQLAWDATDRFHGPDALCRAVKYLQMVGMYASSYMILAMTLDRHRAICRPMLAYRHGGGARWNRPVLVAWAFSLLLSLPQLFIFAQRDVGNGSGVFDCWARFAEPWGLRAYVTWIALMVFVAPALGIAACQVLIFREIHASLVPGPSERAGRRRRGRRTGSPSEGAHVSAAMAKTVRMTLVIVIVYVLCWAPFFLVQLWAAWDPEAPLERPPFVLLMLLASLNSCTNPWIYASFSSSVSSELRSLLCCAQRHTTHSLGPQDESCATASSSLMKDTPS
Chain of Vasopressin V1a receptor (Homo sapiens) (P37288 whole entry, looked up): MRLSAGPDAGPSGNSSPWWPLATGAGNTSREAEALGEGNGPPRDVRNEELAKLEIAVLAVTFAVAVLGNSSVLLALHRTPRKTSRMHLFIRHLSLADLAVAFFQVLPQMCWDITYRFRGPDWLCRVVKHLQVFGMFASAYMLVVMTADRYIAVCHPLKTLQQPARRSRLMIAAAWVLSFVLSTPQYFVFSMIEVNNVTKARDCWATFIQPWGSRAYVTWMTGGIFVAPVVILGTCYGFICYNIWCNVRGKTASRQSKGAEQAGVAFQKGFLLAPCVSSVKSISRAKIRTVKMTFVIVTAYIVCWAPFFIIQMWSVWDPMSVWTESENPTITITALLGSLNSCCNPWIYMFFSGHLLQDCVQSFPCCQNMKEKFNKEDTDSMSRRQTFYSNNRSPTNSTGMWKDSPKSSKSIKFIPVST
Chain of Vasopressin V2 receptor (Rattus norvegicus) (Q00788 whole entry, looked up): as the sequence (Q00788 whole entry) above

EC50 (Vasopressin V2 receptor [1]) [nM] | SMILES | further results
27 | Cc1cc(C(=O)N2CCCCc3ccccc32)ccc1CNC(=O)N1CC(=O)C[C@H]1C(=O)N(C)C | 
1000 | Cc1cc(C(=O)N2CCCOc3ccccc32)ccc1CNC(=O)N1CCC[C@H]1C(=O)N(C)C | 
230 | Cc1cc(C(=O)N2CCCC(O)c3ccccc32)ccc1CNC(=O)N1CCC[C@H]1C(=O)N(C)C (stereo partly specified) | 
50 | Cc1cc(C(=O)N2CCCCc3ccccc32)ccc1CNC(=O)N1CC(F)(F)C[C@H]1C(=O)N(C)C | 
380 | Cc1cc(C(=O)N2CCCCc3ccccc32)ccc1CNC(=O)N1CCC[C@@H]1C(=O)N(C)C | 
100 | COC(=O)[C@@H]1CCCN1C(=O)NCc1ccc(C(=O)N2CCCCc3ccccc32)cc1C | 
680 | Cc1cc(C(=O)N2CCCCc3ccccc32)ccc1CNC(=O)N1CCC[C@H]1C(=O)O | 
84 | Cc1cc(C(=O)N2CCc3ccccc3-c3ccccc32)ccc1CNC(=O)N1CCC[C@H]1C(=O)N(C)C | 
350 | CCN(CC)C(=O)[C@@H]1CCCN1C(=O)NCc1ccc(C(=O)N2CCCCc3ccccc32)cc1C | 
3.2 | Cc1cc(C(=O)N2CCCCc3ccccc32)ccc1CNC(=O)N1CCC[C@H]1C(=S)N(C)C | 
220 | Cc1cc(C(=O)N2CCCC(C)c3ccccc32)ccc1CNC(=O)N1CCC[C@H]1C(=O)N(C)C (stereo partly specified) | 
120 | Cc1cc(C(=O)N2Cc3cccn3Cc3ccccc32)ccc1CNC(=O)N1CCC[C@H]1C(=O)N(C)C | 
140 | Cc1cc(C(=O)N2CCc3cccn3-c3ccccc32)ccc1CNC(=O)N1CCC[C@H]1C(=O)N(C)C | 
2.3 | Cc1cc(C(=O)N2CCCCc3ccccc32)ccc1CNC(=O)N1C[C@H](O)C[C@H]1C(=O)N(C)C | EC50 (Vasopressin V2 receptor [3]): 41 nM; inhibition in vivo at 1 mg/kg (Rattus norvegicus [4]): 68%
24 | Cc1cc(C(=O)N2CCCCc3ccccc32)ccc1CNC(=O)N1CCC[C@H]1C(=O)N(C)C [FEDOVAPAGON] | Efficacy (Vasopressin V2 receptor [9]): 100%; Activity [10]: inactive; Ki (Vasopressin V2 receptor [6]): 2000 nM; Activity (Rattus norvegicus [11]): Active; EC50 (Vasopressin V2 receptor [3]): 150 nM; Activity [12]: inactive; inhibition in vivo at 1 mg/kg (Rattus norvegicus [4]): 81%; Ki (Oxytocin receptor): > 10000 nM
1700 | Cc1cc(C(=O)N2CCCC(F)(F)c3ccccc32)ccc1CNC(=O)N1CCC[C@H]1C(=O)N(C)C | 

Further lines, the compound ahead of its results:

SMILES | EC50 (Vasopressin V2 receptor [1]) [nM] | further results
Cc1cc(C(=O)N2CCCCc3ccccc32)ccc1CNC(=O)NCC(=O)N1CCCCC1 | 150 | 
Cc1cc(C(=O)N2CCCCc3ccccc32)ccc1CNC(=O)Nc1ccccc1F | 30 | 
O=C(NCc1ccc(C(=O)N2CCCCc3ccccc32)c(Cl)c1)Nc1c(F)cccc1F | 40 | 
Cc1cc(C(=O)N2CCCCc3ccccc32)ccc1CNC(=O)NCC(=O)NCc1ccccc1 | 270 | 
Cc1cc(C(=O)N2CCCCc3ccccc32)ccc1CNC(=O)NCC(=O)OCc1ccccc1 | 730 | 
Cc1cc(C(=O)N2CCCCc3ccccc32)ccc1CNC(=O)NCC(N)=O | 210 | 
COc1cc(CNC(=O)Nc2c(F)cccc2F)ccc1C(=O)N1CCCCc2ccccc21 | 110 | 
Cc1cc(C(=O)N2CCCCc3ccccc32)ccc1CNC(=O)NCC(=O)OC(C)C | 140 | 
CCc1cc(C(=O)N2CCCCc3ccccc32)ccc1CNC(=O)Nc1c(F)cccc1F | 10 | 
Cc1cc(C(=O)N2CCCCc3ccccc32)ccc1CNC(=O)N1C[C@H](OC(C)(C)C)C[C@H]1C(=O)N(C)C | 46 | 
Cc1cc(C(=O)N2CCCCc3ccccc32)ccc1CNC(=O)NCC(=O)N(C)C | 58 | solubility [2]: 177 µg/mL (≈ 419 µM); EC50 (Vasopressin V2 receptor [3]): 50 nM; inhibition in vivo at 1 mg/kg (Rattus norvegicus [4]): 82%; Activity (Rattus norvegicus [5]): Active
Cc1cc(C(=O)N2CCCCc3ccccc32)ccc1CNC(=O)N1CCC[C@H]1C(=O)OC(C)(C)C | 390 | 
CCOC(=O)CNC(=O)NCc1ccc(C(=O)N2CCCCc3ccccc32)cc1C | 140 | 
Cc1cc(C(=O)N2CCCCc3ccccc32)ccc1CNC(=O)NCC(=O)N1CCCC1 | 100 | 
COC(=O)CNC(=O)NCc1ccc(C(=O)N2CCCCc3ccccc32)cc1C | 37 | 
Cc1ccn(-c2ccc(C(=O)N3Cc4cccn4Cc4ccccc43)c(Cl)c2)n1 | < 1 | 
Cc1cc(C(=O)N2CCCCc3ccccc32)ccc1CNC(=O)N1CCC[C@H]1C(=O)OC(C)C | 950 | 
Cc1cc(C(=O)N2CCCCc3ccccc32)ccc1CNC(=O)Nc1ccc[nH]c1=O | 140 | 
Cc1cc(C(=O)N2CCCCc3ccccc32)ccc1CNC(=O)Nc1ccccc1 | 130 | 
Cc1cc(C(=O)N2CCCCc3ccccc32)ccc1CNC(=O)Nc1c(F)cccc1F | 2.1 | Ki (Vasopressin V2 receptor [6]): 200 nM; EC50 (Vasopressin V2 receptor [3]): 13 nM; inhibition in vivo at 1 mg/kg (Rattus norvegicus [4]): 0%; Ki (Oxytocin receptor): > 10000 nM; Activity (Rattus norvegicus [7]): inactive
Cc1cc(C(=O)N2CCCCc3ccccc32)cc(C)c1CNC(=O)Nc1c(F)cccc1F | 82 | 
Cc1cc(C(=O)N2CCCCc3ccccc32)ccc1CNC(=O)NCC(=O)Oc1ccccc1 | 820 | 
Cc1cc(C(=O)N2CCCCc3ccccc32)ccc1CNC(=O)N1C[C@H](OCc2ccccc2)C[C@H]1C(=O)N(C)C | 10 | 
O=C(NCc1ccc(C(=O)N2CCCCc3ccccc32)c(F)c1)Nc1c(F)cccc1F | 180 | 
CO[C@@H]1C[C@@H](C(=O)N(C)C)N(C(=O)NCc2ccc(C(=O)N3CCCCc4ccccc43)cc2C)C1 | 4.7 | EC50 (Vasopressin V2 receptor [3]): 65 nM; inhibition in vivo at 1 mg/kg (Rattus norvegicus [4]): 84%
Cc1cc(C(=O)N2CCCCc3ccccc32)ccc1CNC(=O)NCC(=O)O | 180 | 
Cc1cc(C(=O)N2CCCCc3ccccc32)ccc1CNC(=O)NCC(=O)OC(C)(C)C | 120 | 
COC1(OC)C[C@@H](C(=O)N(C)C)N(C(=O)NCc2ccc(C(=O)N3CCCCc4ccccc43)cc2C)C1 | 20 | 
O=C(NCc1ccc(C(=O)N2CCCCc3ccccc32)cc1)Nc1c(F)cccc1F | 47 | Ki (Oxytocin receptor): > 10000 nM; Activity [8]: 30%
CCO[C@@H]1C[C@@H](C(=O)N(C)C)N(C(=O)NCc2ccc(C(=O)N3CCCCc4ccccc43)cc2C)C1 | 4.3 | EC50 (Vasopressin V2 receptor [3]): 15 nM; inhibition in vivo at 1 mg/kg (Rattus norvegicus [4]): 60%
